Assay results as given in ChEMBL document CHEMBL1671862, “Impact of nucleoside reverse transcriptase inhibitors on mitochondrial DNA and RNA in human skeletal muscle cells” (Antimicrob Agents Chemother, 2008).

Columns and labels:
Assay type in all cases: tissue-based, Muscle tissue
[1] = Cytotoxicity against human skeletal muscle Myoblast assessed as change in POLG mitochondrial RNA level on day 5 by RT-PCR relative to untreated control
How it was run: (§1)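 Proliferating human skeletal muscle myoblasts were treated from 20-30% confluence in growth medium, with NRTIs dissolved in sterile water. Doses were plasma Cmax levels (ddI 11.8, d4T 3.6, AZT 7.1, 3TC 8.3, ABV 3.0 μmol), given singly or as combinations. Controls got medium only, and medium was renewed every 2 days at 37°C, 5% CO2. Real-time RT-PCR copies were normalized to G6PDH and expressed relative to untreated cells. Five repeats.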

[2] = Cytotoxicity against human skeletal muscle Myotube assessed as change in Tfam mitochondrial RNA level on day 5 by RT-PCR relative to untreated control
How it was run: (§2)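 Myoblasts at 70-80% confluence were differentiated into myotubes for 72 h in alpha-MEM with 10% FCS and penicillin/streptomycin. They were then treated with NRTIs at plasma Cmax levels (ddI 11.8, d4T 3.6, AZT 7.1, 3TC 8.3, ABV 3.0 μmol) for 5 days at 37°C, 5% CO2, with medium renewed every 2 days. mtDNA:nDNA, or RNA:G6PDH copies by real-time PCR, is expressed relative to untreated cells. Five repeats.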

[3] = Cytotoxicity against human skeletal muscle Myoblast assessed as increase in mitochondrial DNA on day 5 by RT-PCR relative to untreated control
How it was run: (§3)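 Myoblasts were treated from 20-30% confluence with NRTIs at plasma Cmax levels (ddI 11.8, d4T 3.6, AZT 7.1, 3TC 8.3, ABV 3.0 μmol), singly or combined. Medium was changed every 2 days at 37°C, 5% CO2, and cells were harvested on day 2 or 5. mtDNA and nDNA were measured by LightCycler real-time PCR in duplicate. The mtDNA:nDNA ratio is expressed relative to untreated cells. Five repeats.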

[4] = Cytotoxicity against human skeletal muscle Myoblast assessed as change in Tfam mitochondrial RNA level on day 2 by RT-PCR relative to untreated control; how it was run: as §1
[5] = Cytotoxicity against human skeletal muscle Myoblast assessed as change in Tfam mitochondrial RNA level on day 5 by RT-PCR relative to untreated control; how it was run: as §1
[6] = Cytotoxicity against human skeletal muscle Myoblast assessed as change in MTCO3 mitochondrial RNA level on day 2 by RT-PCR relative to untreated control; how it was run: as §1
[7] = Cytotoxicity against human skeletal muscle Myoblast assessed as change in POLG mitochondrial RNA level on day 2 by RT-PCR relative to untreated control; how it was run: as §1
[8] = Cytotoxicity against human skeletal muscle Myoblast at 100 uL on day 5 by WST-1 assay
How it was run: (§4)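 After 5 days of NRTI treatment at Cmax levels, 100 μl WST-1 reagent was added per well and incubated 1 h at 37°C, 5% CO2. Supernatant absorbance was read at 450 nm in duplicate. Results are the ratio of treated to untreated wells, run in triplicate.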

[9] = Cytotoxicity against human skeletal muscle Myotube at 100 uL on day 5 by WST-1 assay; how it was run: as §4
[10] = Cytotoxicity against human skeletal muscle Myoblast assessed as change in MTCYB mitochondrial RNA level on day 2 by RT-PCR relative to untreated control; how it was run: as §1
[11] = Cytotoxicity against human skeletal muscle Myoblast assessed as increase in mitochondrial DNA on day 2 by RT-PCR relative to untreated control; how it was run: as §3
[12] = Cytotoxicity against human skeletal muscle Myotube assessed as change in POLG mitochondrial RNA level on day 5 by RT-PCR relative to untreated control; how it was run: as §2
[13] = Cytotoxicity against human skeletal muscle Myotube assessed as decrease in mitochondrial DNA on day 5 by RT-PCR relative to untreated control; how it was run: as §2
[14] = Cytotoxicity against human skeletal muscle Myoblast assessed as decrease in MTCYB mitochondrial RNA level on day 5 by RT-PCR relative to untreated control; how it was run: as §1
[15] = Cytotoxicity against human skeletal muscle Myoblast assessed as decrease in mitochondrial DNA on day 5 by RT-PCR relative to untreated control; how it was run: as §3
[16] = Cytotoxicity against human skeletal muscle Myotube assessed as decrease in MTCYB mitochondrial RNA level on day 5 by RT-PCR relative to untreated control; how it was run: as §2
[17] = Cytotoxicity against human skeletal muscle Myoblast assessed as decrease in mitochondrial DNA on day 2 by RT-PCR relative to untreated control; how it was run: as §3
[18] = Cytotoxicity against human skeletal muscle Myotube assessed as decrease in MTCO3 mitochondrial RNA level on day 5 by RT-PCR relative to untreated control; how it was run: as §2

Row | Compound | Activity [1] | Activity [2] | Ratio [3] | Activity [4] | Activity [5] | Activity [6] | Activity [7] | Activity [8] | Activity [9] | Activity [10] | Ratio [11] | Activity [12] | Ratio [13] | Ratio [14] | Ratio [15] | Ratio [16] | Ratio [17] | Ratio [18]
1 | Nc1nc(NC2CC2)c2ncn([C@H]3C=C[C@@H](CO)C3)c2n1.Nc1nc(NC2CC2)c2ncn([C@H]3C=C[C@@H](CO)C3)c2n1.O=S(=O)(O)O [ABACAVIR SULFATE] | Non-toxic | Non-toxic | 1.07 | Non-toxic | Non-toxic | Non-toxic | Non-toxic | Non-toxic | Non-toxic | Non-toxic | 1.19 | Non-toxic |  |  |  |  |  | 
2 | O=c1[nH]cnc2c1ncn2[C@H]1CC[C@@H](CO)O1 [DIDANOSINE] | Non-toxic | Non-toxic |  | Non-toxic | Non-toxic | Non-toxic | Non-toxic | Non-toxic | Non-toxic | Non-toxic |  | Non-toxic | 0.5 | 0.51 | 0.22 | 0.66 | 0.51 | 
3 | Nc1ccn([C@@H]2CS[C@H](CO)O2)c(=O)n1 [LAMIVUDINE] | Non-toxic | Non-toxic | 0.94 | Non-toxic | Non-toxic | Non-toxic | Non-toxic | Non-toxic | Non-toxic | Non-toxic | 1.16 | Non-toxic |  |  |  |  |  | 
4 | Cc1cn([C@H]2C=C[C@@H](CO)O2)c(=O)[nH]c1=O [STAVUDINE] | Non-toxic | Non-toxic | 0.98 | Non-toxic | Non-toxic | Non-toxic | Non-toxic | Non-toxic | Non-toxic | Non-toxic | 1.2 | Non-toxic |  |  |  |  |  | 0.69
5 | Cc1cn([C@H]2C[C@H](N=[N+]=[N-])[C@@H](CO)O2)c(=O)[nH]c1=O [ZIDOVUDINE] | Non-toxic | Non-toxic | 1.14 | Non-toxic | Non-toxic | Non-toxic | Non-toxic | Non-toxic | Non-toxic | Non-toxic | 1.45 | Non-toxic |  |  |  |  |  | 
